From article PMC12466149 (eBioMedicine, 2025) come the findings set out here.

“Also recorded” adds a separate entry of the source.

The subject of data set [1] is mitochondrial complex I (mtCI). The experiment in a line: mtCI activity in isolated brain mitochondria. The data set is classed as biochemical, mouse. Conditions: 1 μM rotenone. The procedure, abridged: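 Mouse brain mitochondria isolated by differential centrifugation (5900×g 4 min, then 12,000×g 10 min, 4 °C) in mannitol/sucrose/HEPES-Tris/EGTA medium, pH 7.4, with BSA and 0.02% digitonin. Complex I activity measured spectrophotometrically at 25 °C as oxidation of 0.15 mM NADH at 340 nm. Buffer: sucrose/Tris-HCl pH 7.5/KCl with 10 μM cytochrome c, 40 μg/ml alamethicin and 1 mM MgCl2.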

Data set [2] deals with MC65 Tet-Off cells (Aβ expressed). The experiment in a line: Protection against Aβ toxicity in MC65 Tet-Off cells. The format is cell-based, human. To be noted: any concentration of rotenone; data not shown. The procedure, abridged: (§1)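 MC65 human neuroblastoma cells in high-glucose DMEM with 10% FBS, 1 mM pyruvate and nonessential amino acids, 5% CO2, 37 °C. Tet-Off (Aβ expressed) cells got test compound at 2 nM–5 μM, optionally after 30 min pretreatment with 32 nM rotenone. Tet-On cells got vehicle or 32 nM rotenone. Viability at 3 days by MTT: 0.25 mg/ml, 4 h at 37 °C, solubilised in HCl/isopropanol, read at 570 nm. Tet-On vehicle set as 100%.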

In data set [3] the test system is MC65 Tet-On cells. The experiment in a line: Cytotoxicity in MC65 Tet-On cells. The data set is classed as cell-based, human. To be noted: 32 nM rotenone. The procedure, abridged: as §1
Data set [4] concerns MC65 Tet-On cells. The experiment in a line: Real-time respirometry. The format is cell-based, human.
The next data set has as its system SH-SY5Y APPSWE cells. The experiment in a line: Mitochondrial stress test. The format is cell-based, human. Conditions: rotenone 256 nM. The procedure, abridged:
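For SH-SY5Y cells stably expressing APPSWE, cells were held 1 h at 37 °C without CO2 in XF DMEM pH 7.4 (1 mM pyruvate, 2 mM glutamine, 10 mM glucose). OCR was recorded basally, then after oligomycin A and FCCP (each titrated over 0.5–3 μM) and 0.5 μM rotenone plus 0.5 μM antimycin A. Hoechst (5 μM final) was used for cell-count normalisation. SRC = maximal minus basal OCR.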

For `C=C(C)[C@H]1Cc2c(ccc3c2O[C@@H]2COc4cc(OC)c(OC)cc4[C@@H]2C3=O)O1` [rotenone], the “mtCI inhibition (in words)” value in data set [1] is reported as “complete inhibition; also recorded: completely inhibits”. In addition, in data set [2], the “Protection against Aβ toxicity” value is listed as “did not protect”. Also, the Cytotoxicity result with MC65 Tet-On cells [3] is recorded as “show no toxicity; also recorded: did not induce cell death”. In the data set on MC65 Tet-On cells [4] (32 nM rotenone, within 30 min), the “Reduction of OCR” value is 50%. Further, in the data set on MC65 Tet-On cells [4] (kinetic injection), the Effect on respiration result is “immediately blocked respiration”. Moreover, the “Spare respiratory capacity (SRC)” value in the data set on SH-SY5Y APPSWE cells is on record as “did not improve SRC”.
